For assay [1], the system named is Mycobacterium tuberculosis. Briefly: Antitubercular activity against auto-luminescent Mycobacterium tuberculosis H37Ra measured for 5 days by luminescence assay. Format: functional. The settings on record: 120 h. A digest of the protocol:
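Unmarked autoluminescent H37Ra homogenised with glass beads, grown in 7H9 with 0.05% Tween 80 and 10% OADC to OD600 0.3–0.5. At 2 million RLU, diluted to 2000–4000 RLU in Tween-free 7H9. Compounds tested in 3-fold steps from […] μg mL⁻¹, with DMSO and rifampicin (10, 1, 0.1 μg mL⁻¹) controls. RLU read daily for 5 days. MIClux is the lowest concentration giving RLUdrug/RLUDMSO below 10%.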

In another assay the test system is MDCK. Briefly: Cytotoxicity against MDCK cells assessed as reduction in cell viability after 72 hrs by CCK-8 assay. The settings on record: Canis lupus familiaris. It is filed as cell-based. A general note: Formazan colour is commonly taken as a measure of viable cells.
Assay [2] has as its system Mycobacterium tuberculosis. The assay can be described thus: Antitubercular activity against Mycobacterium tuberculosis H37Ra measured for 5 days by resazurin dye-based assay. Format: functional. Conditions: 120 h.

Converted amounts (≈) assume the structure as drawn.

One may read the MIC90 as an inhibitory concentration at the 90% level, which refers to growth in some studies and to a panel of isolates in others. Low values mean higher susceptibility, high ones lower susceptibility. By IC50 is commonly meant the point on the concentration scale where inhibition reaches its midpoint. By MIC is commonly meant the least concentration at which growth counts as inhibited. Low readings indicate greater potency, high ones weaker potency.

For `CO[C@H]1/C=C/O[C@@]2(C)Oc3c(C)c(O)c4c(O)c(c(/C=N/N5CCN(C)CC5)c(O)c4c3C2=O)NC(=O)/C(C)=C\C=C\[C@H](C)[C@H](O)[C@@H](C)[C@@H](O)[C@@H](C)[C@H](OC(C)=O)[C@@H]1C` [RIFAMPIN], the MIC90 in assay [1] turned out to be 0.25 µg/mL (≈ 0.304 µM).
Still for that read-out and setting: in the case of `Cc1csc(N/N=C(/C=C/c2ccc(F)c(C)c2)c2nc3ccccc3[nH]2)n1` it was 10 µg/mL (≈ 25.5 µM); in that of `COc1cc(OC)c(/C=C/C(=N/NC(N)=S)c2nc3ccccc3[nH]2)c(OC)c1`, greater than 50 µg/mL.
As for `Cc1ccc(/C=C/C(=N/NC(N)=S)c2nc3ccccc3[nH]2)cc1`, the MIC90 in assay [1] worked out at 5 µg/mL (≈ 14.9 µM). Moreover, the IC50 with MDCK is 3.7 µg/mL (≈ 11 µM).
As for `COc1ccc(/C=C/C(=N/Nc2nc(C)cs2)c2nc3ccccc3[nH]2)cc1`, the MIC90 in assay [1] was found to be 10 µg/mL (≈ 25.7 µM). In addition, the half-maximal inhibitory concentration (IC50) with MDCK amounted to 1.9 µg/mL (≈ 4.88 µM).
In turn, `Cc1csc(N/N=C(/C=C/c2cc(F)cc(F)c2)c2nc3ccccc3[nH]2)n1` registered an MIC90 in assay [1] of 10 µg/mL (≈ 25.3 µM).
Compound `COc1cccc(/C=C/C(=N/NC(N)=S)c2nc3ccccc3[nH]2)c1OC` yielded an MIC90 in assay [1] of 5 µg/mL (≈ 13.1 µM). Besides, the IC50 in the assay with MDCK came out at 3.9 µg/mL (≈ 10.2 µM).
As for `NC(=S)N/N=C(/C=C/c1ccc[nH]1)c1nc2ccccc2[nH]1`, the MIC90 in assay [1] worked out at 100 µg/mL (≈ 322 µM).
Regarding `CCNC(=O)Nc1nc2cc(-c3cccnc3)cc(-c3ccccn3)c2[nH]1`, the MIC in assay [2] came out at 0.001 µg/mL (≈ 0.00279 µM).
In assay [1], `Cc1cc(/C=C/C(=N/NC(N)=S)c2nc3ccccc3[nH]2)ccc1F` had an MIC90 of 4 µg/mL (≈ 11.3 µM). Moreover, the IC50 in the assay with MDCK is 1.6 µg/mL (≈ 4.53 µM).
Compound `Cc1csc(N/N=C(/C=C/c2ccc(OC(F)(F)F)cc2)c2nc3ccccc3[nH]2)n1` registered an MIC90 in assay [1] of 10 µg/mL (≈ 22.6 µM).
Compound `NC(=S)N/N=C(/C=C/c1ccc(Br)cc1)c1nc2ccccc2[nH]1` returned an MIC90 in assay [1] of 4 µg/mL (≈ 9.99 µM). In addition, the concentration for half-maximal inhibition (IC50) in the assay with MDCK is 2.6 µg/mL (≈ 6.5 µM).
Compound `CCN(CC)c1ccc(/C=C/C(=N/NC(N)=S)c2nc3ccccc3[nH]2)cc1` yielded an MIC90 in assay [1] of 10 µg/mL (≈ 25.5 µM).
Still for that read-out and setting: in the case of `Cc1csc(N/N=C(/C=C/c2ccc(F)cc2)c2nc3ccccc3[nH]2)n1` it was 5 µg/mL (≈ 13.2 µM).
The compound `CCN(CC)c1ccc(/C=C/C(=N/Nc2nc(C)cs2)c2nc3ccccc3[nH]2)cc1` registered an MIC90 in assay [1] of 2.5 µg/mL (≈ 5.81 µM). For the same compound, in the assay on MDCK, the IC50 was greater than 30 µg/mL.
Compound `Cc1csc(N/N=C(/C=C/c2ccc(Br)cc2)c2nc3ccccc3[nH]2)n1` gave an MIC90 in assay [1] of 10 µg/mL (≈ 22.8 µM).
Regarding `NC(=S)N/N=C(/C=C/c1ccccc1)c1nc2ccccc2[nH]1`, in assay [1], the MIC90 came to 5 µg/mL (≈ 15.6 µM). The IC50 with MDCK was 3.4 µg/mL (≈ 10.6 µM).
`NC(=S)N/N=C(/C=C/c1cc(F)cc(F)c1)c1nc2ccccc2[nH]1` had an MIC90 in assay [1] of 5 µg/mL (≈ 14 µM). The half-inhibitory concentration (IC50) with MDCK was 1.6 µg/mL (≈ 4.48 µM).
The corresponding values for `NC(=S)N/N=C(/C=C/c1ccc(F)cc1)c1nc2ccccc2[nH]1` are 2.5 µg/mL (≈ 7.37 µM) and 1.6 µg/mL (≈ 4.71 µM).
`Cc1csc(N/N=C(/C=C/c2ccc(Cl)c(F)c2)c2nc3ccccc3[nH]2)n1` displayed an MIC90 in assay [1] of 10 µg/mL (≈ 24.3 µM).
Same read-out and setting: the value for `COc1cccc(/C=C/C(=N/Nc2nc(C)cs2)c2nc3ccccc3[nH]2)c1OC` was 10 µg/mL (≈ 23.8 µM); that for `Cc1csc(N/N=C(/C=C/c2cccc3[nH]ccc23)c2nc3ccccc3[nH]2)n1` was 10 µg/mL (≈ 25.1 µM).
On the same count and under the same terms, in the case of `COc1cc(OC)c(/C=C/C(=N/Nc2nc(C)cs2)c2nc3ccccc3[nH]2)c(OC)c1` it was greater than 50 µg/mL.
The compound `NC(=S)N/N=C(/C=C/c1cccc2[nH]ccc12)c1nc2ccccc2[nH]1` displayed an MIC90 in assay [1] of 5 µg/mL (≈ 13.9 µM). Moreover, in the assay on MDCK, the IC50 came to 0.91 µg/mL (≈ 2.52 µM).
`Cc1ccc(/C=C/C(=N/Nc2nc(C)cs2)c2nc3ccccc3[nH]2)cc1` showed an MIC90 in assay [1] of 10 µg/mL (≈ 26.8 µM).
On the same count and under the same terms, the value for `Cc1csc(N/N=C(/C=C/c2ccc[nH]2)c2nc3ccccc3[nH]2)n1` was 100 µg/mL (≈ 287 µM).
`NC(=S)N/N=C(/C=C/c1ccc(Cl)c(F)c1)c1nc2ccccc2[nH]1` came in with an MIC90 in assay [1] of 5 µg/mL (≈ 13.4 µM). In addition, the IC50 in the assay on MDCK was determined as 1.5 µg/mL (≈ 4.01 µM).
In assay [1], `COc1ccc(/C=C/C(=N/NC(N)=S)c2nc3ccccc3[nH]2)cc1` came in with an MIC90 of 10 µg/mL (≈ 28.5 µM).
`NC(=S)N/N=C(/C=C/c1ccc(OC(F)(F)F)cc1)c1nc2ccccc2[nH]1` returned an MIC90 in assay [1] of 5 µg/mL (≈ 12.3 µM). Besides, in the assay with MDCK, the IC50 was determined as 0.34 µg/mL (≈ 0.839 µM).
The corresponding values for `Cc1csc(N/N=C(/C=C/c2ccccc2)c2nc3ccccc3[nH]2)n1` are 4 µg/mL (≈ 11.1 µM) and 2.9 µg/mL (≈ 8.07 µM).
